This note sets out measurements from ChEMBL document CHEMBL1133564, “A novel series of 4-piperidinopyridine and 4-piperidinopyrimidine inhibitors of 2,3-oxidosqualene cyclase-lanosterol synthase” (J Med Chem, 2000).

A short description of data set [1]: Effective dose (80%) required to inhibit cholesterol biosynthesis in rat after oral administration. Type of data set: functional. The gist of the method: (§1)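 Female rats (130 ± 20 g) on reversed lighting, given test compound orally across a dose range in DMSO/HPMC (n = 2). Tritiated mevalonate (2.5 µCi) 1 h post-dose; killed 1 h later. Liver saponified, isohexane-extracted, HPLC radio-profile of sterols. ED50 or ED80 for inhibition of cholesterol biosynthesis derived from dose-response.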

In data set [2] the target is T1, Lanosterol synthase (Homo sapiens, UniProt P48449).
T1 sequence (P48449 whole entry): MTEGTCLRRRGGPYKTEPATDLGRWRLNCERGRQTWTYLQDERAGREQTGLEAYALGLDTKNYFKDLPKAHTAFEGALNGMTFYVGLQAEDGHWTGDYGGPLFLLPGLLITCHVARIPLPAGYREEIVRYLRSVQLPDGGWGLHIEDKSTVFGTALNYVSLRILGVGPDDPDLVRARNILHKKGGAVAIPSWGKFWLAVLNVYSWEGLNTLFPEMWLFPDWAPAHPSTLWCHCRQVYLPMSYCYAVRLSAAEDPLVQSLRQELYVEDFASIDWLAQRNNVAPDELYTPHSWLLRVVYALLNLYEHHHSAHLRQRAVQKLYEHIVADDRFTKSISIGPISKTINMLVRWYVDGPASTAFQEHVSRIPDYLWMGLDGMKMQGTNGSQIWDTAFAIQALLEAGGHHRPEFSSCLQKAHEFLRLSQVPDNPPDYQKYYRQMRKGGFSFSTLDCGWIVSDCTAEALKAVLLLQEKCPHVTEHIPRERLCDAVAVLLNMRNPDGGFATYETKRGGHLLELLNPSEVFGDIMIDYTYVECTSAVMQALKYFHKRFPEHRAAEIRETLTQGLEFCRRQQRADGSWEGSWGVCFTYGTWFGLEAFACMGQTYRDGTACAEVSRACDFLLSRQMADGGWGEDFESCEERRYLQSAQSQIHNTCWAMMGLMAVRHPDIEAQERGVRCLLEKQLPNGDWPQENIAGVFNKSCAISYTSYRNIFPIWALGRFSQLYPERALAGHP
Description: Compound was tested for its inhibition against human OSC enzyme. Summed up: (§2)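 Rat liver microsomes (15-20 mg/mL protein stock) diluted in 50 mM phosphate buffer pH 7.4 with Tween. Test compound at serial 10-fold dilutions (10^-5 M, 10^-6 M, etc.) preincubated with microsomes 10 min at 37 °C. Oxidosqualene substrate added, then 1 h incubation. Stopped with ethanolic KOH, saponified 80 °C 2 h, hexane-extracted. IC50 by curve fitting with tight-binding model. Human OSC run the same way.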

Data set [3] concerns the target T2, Lanosterol synthase (Rattus norvegicus, UniProt P48450).
T2 sequence (P48450 whole entry): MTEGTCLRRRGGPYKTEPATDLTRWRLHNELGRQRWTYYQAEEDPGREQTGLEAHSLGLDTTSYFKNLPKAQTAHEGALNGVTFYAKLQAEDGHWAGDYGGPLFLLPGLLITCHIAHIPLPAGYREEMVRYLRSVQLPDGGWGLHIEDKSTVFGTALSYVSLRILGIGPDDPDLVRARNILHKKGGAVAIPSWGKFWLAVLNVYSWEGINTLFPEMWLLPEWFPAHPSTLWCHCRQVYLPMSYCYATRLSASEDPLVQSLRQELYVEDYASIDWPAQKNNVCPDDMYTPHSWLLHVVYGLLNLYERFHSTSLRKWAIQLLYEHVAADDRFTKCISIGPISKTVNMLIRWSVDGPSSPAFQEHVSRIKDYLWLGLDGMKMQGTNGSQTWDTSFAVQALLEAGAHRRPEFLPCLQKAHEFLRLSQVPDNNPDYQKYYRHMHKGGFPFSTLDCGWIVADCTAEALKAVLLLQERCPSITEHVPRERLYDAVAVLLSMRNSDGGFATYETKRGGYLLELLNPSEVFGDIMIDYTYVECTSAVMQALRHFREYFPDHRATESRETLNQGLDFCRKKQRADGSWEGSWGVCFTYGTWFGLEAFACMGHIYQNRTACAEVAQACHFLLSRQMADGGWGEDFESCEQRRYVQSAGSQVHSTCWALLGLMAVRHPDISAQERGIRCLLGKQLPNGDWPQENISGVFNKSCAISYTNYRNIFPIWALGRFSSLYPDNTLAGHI
Description: Compound was tested for its inhibition against rat OSC enzyme. Summed up: as §2

Data set [4] in a line: Inhibition of cholesterol biosynthesis in rat following 2 mg/kg p.o. administration. Format: functional. The following applies: route oral. The gist of the method: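 Female rats (130 ± 20 g) kept on reversed lighting, dosed orally at 2 mg/kg in DMSO/HPMC (n = 2). Tritiated mevalonate (2.5 µCi) given 1 h later; killed after a further 1 h. Liver saponified in KOH/EtOH 80 °C 2 h, isohexane-extracted, analysed by HPLC. Percent inhibition of cholesterol biosynthesis versus controls, with sterol precursor profile for step selectivity.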

Data set [5] is described as follows: Compound was tested for its acid dissociation constant. Type of data set: ADME.
Data set [6] in a line: Effective dose (50%) required to inhibit cholesterol biosynthesis in rat after oral administration. Type of data set: functional. The gist of the method:
as §1

In data set [7] the target is T3, Lanosterol synthase (Rattus norvegicus) (UniProt P48450).
T3 sequence (whole entry): T2 sequence (P48450 whole entry)
Description: In vitro percent inhibitory activity of the compound against rat microsomal OSC enzyme at 1 uM concentration. The gist of the method: (§3)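 Rat liver microsomal OSC in phosphate-buffered Tween, pH 7.4, with test compound at 1 µM. Preincubation 10 min at 37 °C, then oxidosqualene added for 1 h. Stopped with ethanolic KOH at 80 °C for 2 h, hexane-extracted. Percent inhibition, n = 2.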

The target in data set [8] is T3, Lanosterol synthase (Rattus norvegicus). Description: (§4) In vitro inhibitory activity of the compound against rat microsomal 2,3-Oxidosqualene lanosterol cyclase (OSC). The following applies: concentration not given here. Summed up: as §2
Data set [9] is described as follows: Effective dose (50%) required to inhibit cholesterol biosynthesis in rat after administration of a shallow oral dose. Type of data set: functional. Summed up:
as §1

For data set [10], the target named is T2, Lanosterol synthase. Description: In vitro inhibitory activity of the compound against rat microsomal 2,3-Oxidosqualene cyclase-Lanosterol synthase (OSC). Summed up:
as §2

A short description of data set [11]: Effective dose (80%) required to inhibit cholesterol biosynthesis in rat after administration of a shallow oral dose. Type of data set: functional. Summed up: as §1
Data set [12] deals with T2, Lanosterol synthase. The description is as §4. The gist of the method:
as §2

Data set [13] addresses T3, Lanosterol synthase (Rattus norvegicus). Description: In vitro percent inhibitory activity against rat microsomal OSC enzyme at 1 uM concentration. The gist of the method:
as §3

Data set [14] has the same target. Description: Compound was tested for percent inhibition of OSC at 1 uM concentration in rat. Summed up:
as §3

The IC50 is the concentration that gives 50% inhibition. Read a high IC50 as lower potency. The inhibition in vivo is how much of the control response was suppressed. Read a low inhibition in vivo as a weak effect. One may read the pKa as the negative logarithm of the acid dissociation constant. A low value points to a stronger acid or weaker base. In general, ED50 refers to the dose at which the effect has come halfway, by size or by number of responders. Read a low ED50 as greater potency. For orientation: inhibition means the share of the control response that was lost under treatment. The low end stands for a response near the control, the high end for a response far below the control. As for `O=C(C1CCN(c2ccncn2)CC1)N1CCN(S(=O)(=O)c2ccc(Br)cc2)CC1`, in data set [1], the ED80 is 1.4 mg/kg. Also, the IC50 against Lanosterol synthase [2] amounted to 37 nM; against Lanosterol synthase [3], 116 nM. In data set [4], this molecule came in with an inhibition in vivo at 2 mg/kg of 81%. This molecule yielded a pKa in data set [5] of 6.1. The molecule also registered an ED50 in data set [6] of 0.5 mg/kg. In data set [7], this molecule registered an inhibition of 100%.
Turning to `O=C(c1ccc(Br)cc1)N1CCN(C(=O)C2CCN(c3ccncc3)CC2)CC1`, the inhibition in data set [8] was found to be 96%. Moreover, 2 mg/kg produced 28% inhibition in vivo in data set [4].
The molecule `O=C(C1CCN(C2=NCCS2)CC1)N1CCN(S(=O)(=O)c2ccc(Br)cc2)CC1` registered an inhibition in vivo at 2 mg/kg in data set [4] of 81%. In data set [7], this molecule registered an inhibition of 100%.
`O=C(C1CCN(c2ccncc2)CC1)N1CCN(Cc2ccc(Br)cc2)CC1` returned an inhibition in data set [8] of 100%. The same molecule showed an inhibition in vivo at 2 mg/kg in data set [4] of 48%. In [6], the ED50 stood at 1.8 mg/kg.
Molecule `O=C(C1CCN(c2ccncc2)CC1)N1CCN(S(=O)(=O)c2ccc(F)cc2F)CC1` yielded an inhibition in vivo at 2 mg/kg in [4] of 10%.
For the molecule `O=C(c1ccc(Cl)cc1)c1ccc(OC2CN3CCC2CC3)cc1` (centres undefined), in data set [5], the pKa is 9.1. Further, in data set [6], the ED50 was 2 mg/kg.
For `Cc1nsc(N2CCC(C(=O)N3CCN(S(=O)(=O)c4ccc(Br)cc4)CC3)CC2)n1`, testing at 2 mg/kg in data set [4] gave an inhibition in vivo of 9%. In [7], the inhibition was determined as 3%.
In turn, `O=C(C1CCN(c2ccncc2)CC1)N1CCN(S(=O)(=O)c2cccc(F)c2)CC1` yielded an inhibition in vivo at 2 mg/kg in data set [4] of 52%.
Still for that read-out and setting: the result for `Cc1ccc(S(=O)(=O)N2CCN(C(=O)C3CCN(c4ccncc4)CC3)CC2)cc1` reads 66%.
In the case of `CCC(C)(C)C(=O)O[C@H]1C[C@@H](C)C=C2C=C[C@H](C)[C@H](CC[C@@H]3C[C@@H](O)CC(=O)O3)[C@H]21` [SIMVASTATIN], the ED80 in [1] turned out to be 1.2 mg/kg.
The molecule `O=C(C1CCN(c2ccncc2)CC1)N1CCN(S(=O)(=O)c2ccc(I)cc2)CC1` returned an inhibition in vivo at 2 mg/kg in data set [4] of 52%. For the same molecule, the 50% effect level in [9] (ED50) was put at a dose of 2 mg/kg. Moreover, the pKa in data set [5] stood at 9.2. The IC50 against Lanosterol synthase [10] is 82 nM. The ED80 in data set [11] was < 20 mg/kg.
On to `O=C(c1ccc(C(F)(F)F)cc1)N1CCC(=Cc2ccc(C3=NCCO3)cc2)CC1`, for which the ED80 in [1] was determined as 1 mg/kg. Also, in [4], the inhibition in vivo at 2 mg/kg was found to be 93%. This molecule also returned a pKa in data set [5] of 4.7. In data set [6], the 50% effect level (ED50) was put at a dose of 0.4 mg/kg. Besides, the IC50 against Lanosterol synthase [12] was determined as 90 nM.
In data set [4], `N#Cc1ccc(S(=O)(=O)N2CCN(C(=O)C3CCN(c4ccncc4)CC3)CC2)cc1` yielded an inhibition in vivo at 2 mg/kg of 12%.
As for `O=C(C1CCN(c2ccncc2)CC1)N1CCN(S(=O)(=O)c2cccc(C(F)(F)F)c2)CC1`, testing at 2 mg/kg in data set [4] gave an inhibition in vivo of 7%.
On the same count and under the same terms, the result for `O=C(C1CCN(c2ccncc2)CC1)N1CCN(S(=O)(=O)c2ccc(F)cc2)CC1` reads 46%.
In the case of `O=C(C1CCN(C2=NCCO2)CC1)N1CCN(S(=O)(=O)c2ccc(Br)cc2)CC1`, the inhibition in data set [8] turned out to be 87%. The molecule further returned an inhibition in vivo at 2 mg/kg in [4] of 82%.
`O=C(C1CCN(c2ncccn2)CC1)N1CCN(S(=O)(=O)c2ccc(Br)cc2)CC1` registered an inhibition in vivo at 2 mg/kg in data set [4] of 23%. In addition, the inhibition in data set [13] turned out to be 8%.
In [1], `Cc1nccc(N2CCC(C(=O)N3CCN(S(=O)(=O)c4ccc(Br)cc4)CC3)CC2)n1` gave an ED80 of 1.2 mg/kg. The results for the IC50 on Lanosterol synthase [2] and at Lanosterol synthase [3] were 112 nM and 398 nM, respectively. 2 mg/kg produced 83% inhibition in vivo in [4]. In addition, in data set [5], the pKa is 7.2. Also, the ED50 in data set [6] turned out to be 0.3 mg/kg. The molecule further returned an inhibition in data set [7] of 76%.
In the case of `O=C(C1CCN(c2ccncc2)CC1)N1CCN(S(=O)(=O)c2ccccc2)CC1`, the values for the IC50 against Lanosterol synthase [2] and at Lanosterol synthase [12] were 143 nM and 326 nM, respectively. At 2 mg/kg the inhibition in vivo in [4] was 53%.
In the case of `COc1ccc(S(=O)(=O)N2CCN(C(=O)C3CCN(c4ccncc4)CC3)CC2)cc1`, the inhibition in vivo at 2 mg/kg in [4] was 38%.
Take `O=C(C1CCN(c2ccncc2)CC1)N1CCN(S(=O)(=O)c2ccc(Br)cc2)CC1`: the ED80 in data set [1] was > 2 mg/kg. For the same molecule, the IC50 against Lanosterol synthase [2] worked out at 161 nM; at Lanosterol synthase [12], 228 nM. In addition, the inhibition in vivo at 2 mg/kg in data set [4] is 69%. Besides, the pKa in data set [5] amounted to 9.2. The same molecule registered an inhibition in data set [14] of 100%. For the same molecule, it took a dose of 2 mg/kg to reach the 50% effect level in [6] (ED50).
Turning to `O=C(C1CCN(c2ccnnc2)CC1)N1CCN(S(=O)(=O)c2ccc(Br)cc2)CC1`, the inhibition in vivo at 2 mg/kg in data set [4] came out at 54%.
Consider `O=C(C1CCN(c2ccncc2)CC1)N1CCN(S(=O)(=O)c2cccc(Br)c2)CC1`, for which the inhibition in vivo at 2 mg/kg in [4] was found to be 43%.
